The values below come from paper PMC4398657 (Bioorganic & medicinal chemistry, 2015).

Marks after values point to notes of the source that are not given here. Some results are limits rather than exact numbers.

The test system of series [1] is wild-type E. coli (AB1157). Description: Checkerboard assay: minimum potentiation concentration. The format is cell-based, Escherichia coli. Conditions: potentiation of LVX and PIP, antibiotic not separated.
In series [2] the test system is transmembrane proton gradient, E. coli NCM3722. As to the kind of experiment: LacY permease-dependent uptake and accumulation of [3H]-TMG. The class given is cell-based, Escherichia coli. Conditions: concentrations up to 20 µM. The procedure, abridged: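 Whole E. coli cells take up [methyl-³H] β-D-thiogalactopyranoside through the LacY permease, and accumulation depends on proton motive force. The tracer stock was 1 mCi/ml at a specific activity of 7 Ci/mmol. Accumulated radiolabel was measured in the presence of test compound to estimate disruption of the transmembrane proton gradient.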

Series [3] relates to outer membrane of E. coli strain deficient in AcrAB (HN1159). Description: Nitrocefin influx. The format is cell-based, Escherichia coli.
A short description of series [4]: Murine liver microsome stability. The class given is in vitro ADME, mouse. Conditions: % remaining after 60 min at 37 °C in the presence of NADPH; 25 µM compound. The procedure, abridged: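 Pooled mouse liver microsomes (0.5 mg/mL final) with test compound at 25 µM final, in 100 mM potassium phosphate pH 7.4 and 3 mM MgCl₂, with or without 2 mM NADPH (no-NADPH as control); 1 h at 37 °C; stopped with an equal volume of acetonitrile with 0.1% TFA. Value is the compound peak-area ratio of +NADPH to no-NADPH.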

The test system of series [5] is AcrB (AcrAB-TolC in E. coli). As to the kind of experiment: Cell-based assay of kinetic parameters. More on the design: species or system Escherichia coli. Conditions: manuscript in preparation.
In series [6] the test system is wild-type E. coli (AB1157). Conditions: antibacterial activity of the EPI alone; cited from earlier work.

Take `CC1(C)Cc2c(C#N)c(SCC(=O)c3ccccc3)nc(N3CCOCC3)c2CO1` [Compound 12c]: the “EPI potency / MPC4 in words” value in series [1] is “inactive”.
For the molecule `CC1(C)Cc2c(C#N)c(SCC(O)c3ccccc3)nc(N3CCOCC3)c2CO1` (stereo not drawn) [Compound 12d, 6-(2-hydroxy-2-phenylethylthio)-5-cyano-3,3-dimethyl-8-morpholino-3,4-dihydro-1H-pyrano[3,4-c]pyridine], the “EPI potency / MPC4 in words” value in series [1] was “inactive”.
The same measure, in the same setting: with `CC1(C)Cc2c(C#N)c(SCCC#N)nc(N3CCOCC3)c2CO1` [Compound 20a] the entry was “inactive”.
On to `COc1cccc(CCSc2nc(N3CCOCC3)c3c(c2C#N)CC(C)(C)OC3)c1` [Compound 20f], for which the “inhibition of uptake and accumulation of 3H-TMG” value (“inhibition” below) in series [2] was “none of the analogs significantly inhibited uptake and accumulation”. In series [3], the “rate of nitrocefin influx” value is “none of the compounds increased the rate of nitrocefin influx”.
Regarding `COCCN1CCN(c2nc(SCCc3ccc(OC)cc3)c(C#N)c3c2COC(C)(C)C3)CC1` [Compound 21f], in series [2], the “inhibition” value was “none of the analogs significantly inhibited uptake and accumulation”.
The same measure, in the same setting: as for `COCCN1CCN(c2nc(SCCc3ccc(OC)c(OC)c3)c(C#N)c3c2COC(C)(C)C3)CC1` [Compound 21g], the entry is “none of the analogs significantly inhibited uptake and accumulation”.
Consider `CC(=O)Nc1ccc(CCSc2nc(N3CC(C)OC(C)C3)c3c(c2C#N)CC(C)(C)OC3)cc1` (stereo not drawn) [Compound 22f, 6-(4-acetamidophenethylthio)-5-cyano-3,3-dimethyl-8-(2,6-dimethyl-4-morpholino)-3,4-dihydro-1H-pyrano[3,4-c]pyridine], for which the MLMS in series [4] is given as 0 ^* %. Further, the “potency against AcrB relative to MBX2319” value in series [5] is given as “at least 20 fold”.
With `CC1CN(c2nc(SCCc3ccc(NC(=O)C(F)(F)F)cc3)c(C#N)c3c2COC(C)(C)C3)CC(C)O1` (stereo not drawn) [Compound 22g, 6-[4-(2,2,2-trifluoroacetamido)phenethylthio]-5-cyano-8-(2,6-dimethylmorpholino)-3,3-dimethyl-3,4-dihydro-1H-pyrano[3,4-c]pyridine], the MLMS in series [4] is 0 ^* %.
`C=CC(=O)Nc1ccc(CCSc2nc(N3CC(C)OC(C)C3)c3c(c2C#N)CC(C)(C)OC3)cc1` (stereo not drawn) [Compound 22i, 6-(4-acrylamidophenethylthio)-5-cyano-3,3-dimethyl-8-(2,6-dimethyl-4-morpholino)-3,4-dihydro-1H-pyrano[3,4-c]pyridine]: in series [2], the “inhibition” value is “none of the analogs significantly inhibited uptake and accumulation”. The “EPI potency / MPC4 in words” value in series [1] was “submicromolar”.
On to `CC1CN(c2nc(SCCc3ccc(NC(=N)N)cc3)c(C#N)c3c2COC(C)(C)C3)CC(C)O1` (stereo not drawn) [Compound 22k, 6-(4-guanidinophenethylthio)-5-cyano-3,3-dimethyl-8-(2,6-dimethyl-4-morpholino)-3,4-dihydro-1H-pyrano[3,4-c]pyridine], for which the “inhibition” value in series [2] was “none of the analogs significantly inhibited uptake and accumulation”. Moreover, the “EPI potency / MPC4 in words” value in series [1] is given as “submicromolar”.
By MIC is commonly meant the smallest concentration in the dilution series that meets the test's criterion for growth inhibition. On to `CC1(C)Cc2c(C#N)c(SCCc3ccccc3)nc(N3CCOCC3)c2CO1` [MBX2319, 3,3-dimethyl-5-cyano-8-morpholino-6-(phenethylthio)-3,4-dihydro-1H-pyrano[3,4-c]pyridine], for which the MIC in series [6] was ≥ 100 µM.
